Data set [1] concerns the target T1, D(2) dopamine receptor (Homo sapiens, UniProt P14416). The data set is described as follows: Displacement of [3H]spiroperidol from human cloned dopaminergic D2 receptor expressed in rat C6 cells. In kind it is cell-based.
For data set [2], the target named is T2, ATP-dependent translocase ABCB1 (Homo sapiens, UniProt P08183). The data set can be described thus: Inhibition of ABCB1-mediated [3H]vinblastine transportation in human Caco-2 cells. In kind it is cell-based. The gist of the method: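 Caco-2 monolayers grown 21 days (TEER >800 Ω × cm²). 20 nM [3H]vinblastine added to the basolateral side with or without compound (200 nM–400 µM) for 120 min at 37 °C. Appearance on the apical side measured by scintillation counting. IC50 from nonlinear fit. Mean of three experiments, triplicate samples.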

Data set [3] has as its target T1, D(2) dopamine receptor. The data set is described as follows: Displacement of [3H]spiroperidol from human cloned dopaminergic D2 receptor expressed in rat C6 cells at 10 uM. In kind it is cell-based. The gist of the method: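 Buffer was 50 mM Tris, 10 mM MgCl2, 1 mM EDTA, pH 7.4. Incubated 60 min at 27 °C, then filtered on PEI-soaked GF/C. Nonspecific binding with 10 µM haloperidol.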
(In a radioligand displacement assay an active substance lowers the binding of a labelled ligand.)

The target of data set [4] is T2, ATP-dependent translocase ABCB1. The data set can be described thus: Inhibition of ABCB1 in human Caco-2 cells assessed as ATPase activation at 100 uM after 2 hrs. The data set is classed as cell-based. The following applies: caco-2, 2 h. In short, it runs like this: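 Caco-2 cells seeded at 2 × 10⁴ cells/well and held overnight at 37 °C, 5% CO2. Exposed to compound in complete medium for 2 h at 37 °C. Cells then lysed and ATP read by luciferase luminescence after 10 min dark adaptation. Tested at 100 µM; a positive response is reported as a percentage.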

Data set [5] has as its system Caco-2. The data set is described as follows: Ratio of apparent permeability from basolateral to apical over apical to basolateral side of human Caco-2 cells after 120 mins by UV-visible spectroscopy. The following applies: caco-2, 2 h.
The target in data set [6] is T3, 5-hydroxytryptamine receptor 1A (Homo sapiens, UniProt P08908).
T3 sequence (P08908 whole entry): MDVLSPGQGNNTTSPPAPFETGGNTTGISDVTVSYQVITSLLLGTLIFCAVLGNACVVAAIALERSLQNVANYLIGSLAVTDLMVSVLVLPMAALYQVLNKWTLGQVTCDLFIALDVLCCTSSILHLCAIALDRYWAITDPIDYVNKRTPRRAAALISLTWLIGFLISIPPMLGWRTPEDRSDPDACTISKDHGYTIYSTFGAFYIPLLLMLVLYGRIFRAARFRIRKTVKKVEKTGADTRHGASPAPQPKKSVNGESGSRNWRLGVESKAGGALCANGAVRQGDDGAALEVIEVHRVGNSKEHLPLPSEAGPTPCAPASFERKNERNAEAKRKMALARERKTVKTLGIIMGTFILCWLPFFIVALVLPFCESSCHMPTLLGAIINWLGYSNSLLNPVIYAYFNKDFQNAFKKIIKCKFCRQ
The data set can be described thus: Displacement of [3H]8-OH-DPAT from human cloned 5-HT1A receptor expressed in human HeLa cells. The data set is classed as cell-based. In short, it runs like this: (§1)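 Compounds at 0.1 nM–10 µM in 50 mM Tris-HCl pH 7.4, 5 mM MgSO4, 120 min at 37 °C. Filtered on PEI-soaked GF/C. Nonspecific binding with 10 µM 8-OH-DPAT. […] Mean of three experiments, triplicate samples.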

Data set [7] addresses T4, 5-hydroxytryptamine receptor 1A (Homo sapiens) (UniProt P08908).
T4 sequence (whole entry): T3 sequence (P08908 whole entry)
The data set can be described thus: Displacement of [3H]8-OH-DPAT from human cloned 5-HT1A receptor expressed in human HeLa cells at 10 uM. In kind it is cell-based. The gist of the method:
as §1

T2 sequence (P08183 whole entry): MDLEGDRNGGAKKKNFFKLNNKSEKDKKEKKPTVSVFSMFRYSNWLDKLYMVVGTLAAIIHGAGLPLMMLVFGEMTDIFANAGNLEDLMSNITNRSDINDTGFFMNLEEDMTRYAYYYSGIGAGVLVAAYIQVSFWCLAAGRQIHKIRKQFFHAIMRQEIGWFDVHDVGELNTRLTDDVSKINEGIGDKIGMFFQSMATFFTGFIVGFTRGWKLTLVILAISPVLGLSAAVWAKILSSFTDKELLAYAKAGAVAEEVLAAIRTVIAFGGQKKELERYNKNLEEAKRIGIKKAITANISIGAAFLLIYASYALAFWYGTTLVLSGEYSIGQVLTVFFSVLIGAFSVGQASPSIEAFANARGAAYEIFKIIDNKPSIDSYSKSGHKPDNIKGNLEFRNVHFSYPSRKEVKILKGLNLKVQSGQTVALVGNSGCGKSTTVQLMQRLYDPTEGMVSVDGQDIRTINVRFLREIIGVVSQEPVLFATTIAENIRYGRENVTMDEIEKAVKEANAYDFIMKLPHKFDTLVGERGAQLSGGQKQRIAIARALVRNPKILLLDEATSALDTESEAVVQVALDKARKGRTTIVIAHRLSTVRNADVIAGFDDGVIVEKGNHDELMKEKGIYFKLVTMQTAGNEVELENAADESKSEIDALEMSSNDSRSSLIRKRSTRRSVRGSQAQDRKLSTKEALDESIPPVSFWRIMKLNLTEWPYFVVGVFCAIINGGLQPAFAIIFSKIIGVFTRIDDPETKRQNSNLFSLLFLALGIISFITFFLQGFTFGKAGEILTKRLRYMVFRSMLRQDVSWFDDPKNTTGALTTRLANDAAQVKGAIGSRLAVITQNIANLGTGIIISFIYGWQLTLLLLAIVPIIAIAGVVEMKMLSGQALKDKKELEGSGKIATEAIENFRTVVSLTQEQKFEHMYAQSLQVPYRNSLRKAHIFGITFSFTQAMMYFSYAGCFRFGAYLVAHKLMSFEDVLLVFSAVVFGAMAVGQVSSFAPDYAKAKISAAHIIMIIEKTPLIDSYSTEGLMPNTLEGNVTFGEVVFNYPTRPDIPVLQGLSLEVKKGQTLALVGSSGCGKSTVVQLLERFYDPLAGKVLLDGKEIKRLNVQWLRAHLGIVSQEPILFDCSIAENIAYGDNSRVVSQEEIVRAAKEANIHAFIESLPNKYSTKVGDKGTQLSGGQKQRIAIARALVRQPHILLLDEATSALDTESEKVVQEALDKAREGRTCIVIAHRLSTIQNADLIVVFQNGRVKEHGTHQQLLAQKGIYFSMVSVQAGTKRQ
T1 sequence (P14416 whole entry): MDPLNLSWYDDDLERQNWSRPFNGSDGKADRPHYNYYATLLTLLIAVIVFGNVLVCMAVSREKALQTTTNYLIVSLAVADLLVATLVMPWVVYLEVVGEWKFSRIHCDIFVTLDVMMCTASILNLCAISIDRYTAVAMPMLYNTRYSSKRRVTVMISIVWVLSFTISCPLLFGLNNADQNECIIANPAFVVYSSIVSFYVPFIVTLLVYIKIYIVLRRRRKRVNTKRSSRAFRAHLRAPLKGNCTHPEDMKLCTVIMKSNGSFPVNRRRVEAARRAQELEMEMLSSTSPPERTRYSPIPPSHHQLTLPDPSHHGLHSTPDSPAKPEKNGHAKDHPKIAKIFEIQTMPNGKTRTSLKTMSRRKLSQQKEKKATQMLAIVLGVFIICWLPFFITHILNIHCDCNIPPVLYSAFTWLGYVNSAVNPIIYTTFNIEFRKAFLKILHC

Consider `COc1cccc(CCc2ccccc2OCCN2CCN(c3cccc(Cl)c3)CC2)c1`, for which the Ki (usually a dissociation constant, usually derived from enzyme kinetics or from competition with a known ligand) in data set [1] is over 1000 nM; in data set [6], 686 nM. The 50% inhibitory concentration (IC50) (usually the concentration that gives 50% inhibition) in data set [2] was found to be 3200 nM. Moreover, the inhibition – broadly, the percentage by which the read-out fell short of the control – in data set [3] is 43%. The Activity entry in data set [4] is “Not Active”. Also, the Ratio in data set [5] was 3.6.
Regarding `COc1cccc(CCc2ccccc2OCCCCCN2CCN(c3cccc(Cl)c3)CC2)c1`, the values for the inhibition in data set [7] and in data set [3] were 14% and 25%, respectively. Also, the Ki is over 1000 nM in data set [1] and over 5000 nM in data set [6]. For the same molecule, in data set [4], the Activity result is “Not Active”.
In the case of `COc1cccc(CCc2ccccc2OCCCN2CCN(c3cccc(Cl)c3)CC2)c1`, the values for the Ki in data set [1] and in data set [6] were 298 nM and 1130 nM, respectively. Besides, the half-inhibitory concentration (IC50) in data set [2] is 2500 nM. In data set [4], the Activity result was “Not Active”. In addition, the Ratio in data set [5] was 6.8.
Turning to `COc1cccc(CCc2ccccc2OCCN2CCN(c3cccc(C(F)(F)F)c3)CC2)c1`, the values for the Ki in data set [1] and in data set [6] were over 1000 nM and 1410 nM, respectively. Further, half-maximal inhibition in data set [2] (IC50) was put at 40000 nM. The molecule also registered an inhibition in data set [3] of 31%. Further, the Activity entry in data set [4] was “Not Active”. In addition, the Ratio in data set [5] is reported as 2.6.
Turning to `COc1cccc(CCc2ccccc2OCCCN2CCN(c3cccc(C(F)(F)F)c3)CC2)c1`, the Ki was 1410 nM in data set [1] and 2870 nM in data set [6]. In addition, in data set [2], the IC50 was 6500 nM. Moreover, the Activity result in data set [4] is on record as “Not Active”. Also, in data set [5], the Ratio turned out to be 4.4.
For the molecule `COc1cccc(CCc2ccccc2OCCN2CCc3ccccc3C2)c1`, the inhibitory constant (Ki) was over 1000 nM in data set [1] and 1310 nM in data set [6]. The same molecule registered an IC50 in data set [2] of 12000 nM. This molecule yielded an inhibition in data set [3] of 35%. In addition, the Activity entry in data set [4] is “Not Active”. Besides, the Ratio in data set [5] was 7.2.
Take `COc1cccc(CCc2ccccc2OCCCCCN2CCc3ccccc3C2)c1`: the inhibition in data set [7] amounted to 15%; in data set [3], 16%. Also, the inhibition constant (Ki) in data set [1] was over 1000 nM; in data set [6], over 5000 nM. In addition, inhibition in data set [2] was half-maximal at 3170 nM (IC50). Further, in data set [4], the Activity result is recorded as “Not Active”. Further, in data set [5], the Ratio came out at 7.3.
Turning to `COc1cccc(CCc2ccccc2OCCCCCN2CCN(C)CC2)c1`, the inhibition in data set [7] amounted to 24%; in data set [3] it was 26%. Further, the inhibitory constant (Ki) is over 1000 nM in data set [1] and over 5000 nM in data set [6]. The same molecule displayed an IC50 in data set [2] of 6820 nM. For the same molecule, the Activity entry in data set [4] is listed as “Not Active”. Also, in data set [5], the Ratio was determined as 2.5.
For `COc1cccc(CCc2ccccc2OCCCCN2CCc3ccccc3C2)c1`, the Ki in data set [1] is over 1000 nM; in data set [6] it was 1330 nM. The inhibition in data set [3] was determined as 48%. Besides, the Activity result in data set [4] was “Not Active”.
As to `COc1cccc(CCc2ccccc2OCCN2CCN(c3ncccn3)CC2)c1`, the Ki came to 629 nM in data set [1] and 656 nM in data set [6]. The Activity result in data set [4] is “Not Active”.
As for `COc1cccc(CCc2ccccc2OCCCCN2CCN(c3cccc(Cl)c3)CC2)c1`, the results for the inhibitory constant (Ki) in data set [1] and in data set [6] were over 1000 nM and 1310 nM, respectively. The same molecule yielded an IC50 in data set [2] of 1800 nM. In data set [3], the inhibition turned out to be 35%. Moreover, the Activity entry in data set [4] was “Not Active”. Moreover, the Ratio in data set [5] is recorded as 5.1.
Regarding `COc1cccc(CCc2ccccc2OCCCN2CCN(C)CC2)c1`, the inhibition in data set [7] amounted to 40%. In addition, the Ki in data set [1] was 565 nM; in data set [6], over 5000 nM. For the same molecule, the IC50 in data set [2] turned out to be 2500 nM. Besides, in data set [4], the Activity result is “Not Active”. Moreover, in data set [5], the Ratio came to 4.7.
For the molecule `COc1cccc(CCc2ccccc2OCCCN2CCN(c3ncccn3)CC2)c1`, the results for the inhibition constant Ki in data set [1] and in data set [6] were 20 nM and 331 nM, respectively. The molecule further yielded an IC50 in data set [2] of 1200 nM. In addition, the Activity result in data set [4] was “Not Active”. The Ratio in data set [5] was determined as 131.
Regarding `COc1cc2c(cc1OC)CN(CCc1ccc(NC(=O)c3cccc4c(=O)c5cccc(OC)c5[nH]c34)cc1)CC2`, the Activity result in data set [4] is on record as “Not Active”.

(Values after ChEMBL document CHEMBL1140844, “2-[(3-Methoxyphenylethyl)phenoxy]-based ABCB1 inhibitors: effect of different basic side-chains on their biological properties” (J Med Chem, 2008).)
